In test [1] the test system is A-375. The test is described as follows: Antiproliferative activity against human A375 cells after 48 hrs by SRB assay. It is filed as functional, cell-based. The conditions noted are these: A-375, 48 h. In short, it runs like this: (§1)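 Cells seeded in round-bottom 96-well plates and exposed to a wide range of concentrations for 48 h. Fixed with 10% trichloroacetic acid, washed five times with water, air-dried overnight, then stained with sulforhodamine B. Total protein read at 560 nm. IC50 is the concentration inhibiting growth by 50% relative to DMSO-treated controls, obtained by nonlinear regression.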
(In general: In SRB staining, fixed cells bind dye roughly in proportion to their protein.)

The nature of test [2]: Antiproliferative activity against mouse B16-F1 cells after 48 hrs by SRB assay. It is filed as functional, cell-based. Conditions: B16-F1, 48 h. In short, it runs like this:
as §1

Test [3] in a line: Antiproliferative activity against fibroblast cells after 48 hrs by SRB assay. It is filed as cell-based. The method, boiled down:
as §1

pIC50: −log10 of the molar value.

Take `COc1cc(C2=N[C@H](C(=O)N(C)OC)CN2)cc(OC)c1OC`: the pIC50 in test [1], in test [2] and in test [3] was less than 4.70 in each case.
Regarding `CCCCCCCCC/C=C/CCCCCCCNC(=O)[C@@H]1CNC(c2ccccc2)=N1`, the pIC50 in test [1] was 5.08; in test [2], 4.92; in test [3] it was 4.61.
For `CCCCCCCCCCCCCCCCNC(=O)[C@@H]1CSC(Cc2ccc(NC(C)=O)cc2)N1` (stereo partly specified), in that order: 3.72, 3.77 and less than 4.00.
Consider `CCCCCCCCCCCCCCCCNC(=O)[C@H]1CC[C@@H](c2ccccc2)N1`, for which the pIC50 in test [1] is 4.86; in test [2], 4.94; in test [3] it was 4.33.
Consider `CCCCCCCCCCCCNC(=O)c1c[nH]c(-c2ccccc2)n1`, for which the figures for the pIC50 in test [1] and in test [2] were less than 4.52 and 4.52, respectively.
For `CCCCCCCCCCNC(=O)c1c[nH]c(-c2ccccc2)n1`, in that order: less than 4.52 and less than 4.52.
For `CCCCCCCCCCCCCCCCNC(=O)[C@@H]1CNC(c2ccc(NC(C)=O)cc2)=N1`, the pIC50 is 5.34 in test [1], 5.62 in test [2] and 4.83 in test [3].
`CN(C)/N=N/c1[nH]cnc1C(N)=O` [DACARBAZINE]: the negative-log IC50 (pIC50) in test [1] and in test [2] was less than 4.00 throughout.
In the case of `CCCCCCCCCCCCCCCCCCNC(=O)[C@@H]1CNC(c2ccccc2)=N1`, the values for the negative-log IC50 (pIC50) in test [1], in test [2] and in test [3] were 4.27, 4.30 and 3.95, respectively.
As to `CCCCCCCCCCCCCCCCNC(=O)[C@@H]1CNC(c2ccccc2)=N1`, the negative-log IC50 (pIC50) in test [1] is 4.98; in test [2], 5.24; in test [3], 4.22.
With `O=C(Nc1ccc(Br)cc1)c1c[nH]c(-c2ccccc2)n1`, the pIC50 in test [1] and in test [2] was less than 4.52 throughout.
`CCCCCCCCCCCCCCCCNC(=O)[C@@H]1CNC(Cc2cc(OC)c(OC)c(OC)c2)=N1`: the pIC50 in test [1] was 5.41; in test [2] it was 5.40; in test [3] it was 4.80.
For `O=C(Nc1ccc2c(c1)Cc1ccccc1-2)[C@@H]1CSC(Cc2ccccc2)N1` (stereo partly specified), in that order: 3.76, 3.93 and less than 4.00.
In the same order, the values of `CCCCCCCCCCCCCCCCCCNC(=O)c1c[nH]c(-c2ccccc2)n1` are 4.68, less than 4.52 and 4.32.
For `CCCCCCCCC/C=C/CCCCCCCNC(=O)[C@@H]1CSC(C(C)c2ccccc2)N1` (stereo partly specified), in that order: 4.67, 4.78 and 3.63.
Regarding `CC(=O)Nc1ccc(CC2N[C@H](C(=O)Nc3ccc4c(c3)Cc3ccccc3-4)CS2)cc1` (stereo partly specified), the pIC50 is 5.21 in test [1], 5.40 in test [2] and 4.82 in test [3].
For the compound `CCCCCCCCC/C=C/CCCCCCCNC(=O)[C@@H]1CSC(Cc2ccccc2)N1` (stereo partly specified), the negative-log IC50 (pIC50) in test [1] was 4.99; in test [2], 4.94; in test [3], 4.81.
For `CNC(=O)c1cc(Oc2ccc(NC(=O)Nc3ccc(Cl)c(C(F)(F)F)c3)cc2)ccn1` [SORAFENIB], the pIC50 in test [1] is 5.27; in test [2], 5.31; in test [3], 4.82.
In the same order, the values of `CCCCCCCCCCCCCCNC(=O)[C@@H]1CNC(c2ccccc2)=N1` are 5.15, 5.14 and 4.76.
In the same order, the values of `CCCCCCCCCCCCCCCCNC(=O)[C@@H]1CSC(C(C)c2ccccc2)N1` (stereo partly specified) are 4.88, 4.91 and 4.25.
In the case of `CCCCCCCCC/C=C/CCCCCCCNC(=O)c1c[nH]c(-c2ccccc2)n1`, the pIC50 in test [1] was 4.79; in test [2], 4.50; in test [3] it was 4.62.
In the case of `CCCCCCCCCCCCCCCCNC(=O)[C@@H]1CSC(Cc2ccccc2)N1` (stereo partly specified), the pIC50 is 5.09 in test [1], 5.19 in test [2] and 4.82 in test [3].
As for `CCCCCCCCCCCCCCCCNC(=O)c1c[nH]c(-c2ccccc2)n1`, the negative logarithm of the IC50 (pIC50) was 4.78 in test [1], 4.40 in test [2] and 4.55 in test [3].
In the case of `CCCCCCCCCCCCCCNC(=O)c1c[nH]c(-c2ccccc2)n1`, the figures for the negative logarithm of the IC50 (pIC50) in test [1], in test [2] and in test [3] were 4.73, 4.42 and 4.37, respectively.
For `CCCCCCCCCCCCCCCCNC(=O)[C@@H]1CNC(c2cc(OC)c(OC)c(OC)c2)=N1`, in that order: 5.39, 5.42 and 4.88.

What is called pIC50 is the negative decadic logarithm of the IC50, by convention in mol/L. Lower therefore signals a high IC50.
